Data from ChEMBL document CHEMBL4014308, “Amphiphilic Tobramycin-Lysine Conjugates Sensitize Multidrug Resistant Gram-Negative Bacteria to Rifampicin and Minocycline” (J Med Chem, 2017).
Activity calls are given as the source filed them. No cut-off for these calls is given here.

Experiments:
Klebsiella pneumoniae = experiment: Potentiation of rifampicin-induced antibacterial activity against multidrug-resistant Klebsiella pneumoniae 116381 at 4 ug/ml after 18 hrs by checkerboard assay; type: functional
Outline: (§1)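 Checkerboard in Mueller-Hinton broth: antibiotic serially diluted along one axis and adjuvant along the other (10 × 7 matrix). Inoculum from a 0.5 McFarland saline suspension diluted 1:50 in MHB; 18 h at 37 °C, then plate read. MIC is the lowest concentration with no growth. FIC of each agent is its concentration in a no-growth well divided by its MIC alone; FIC index is the sum of both. FIC index ≤0.5 counts as synergy.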

Pseudomonas aeruginosa [1] = experiment: Potentiation of rifampicin-induced antibacterial activity against multidrug/extremely drug-resistant/colistin-susceptible Pseudomonas aeruginosa isolate P262-101856 infected in Galleria mellonella assessed as host survival at 75 mg/kg after 24 hrs relative to control; type: functional; conditions: isolate P262-101856, 24 h
Outline: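 Galleria mellonella larvae (about 250 mg, used within 7 days; 15 per group) were injected with 10 µL of XDR P. aeruginosa P262 at 1.0×10^3 CFU/mL. At 2 h they received a single 10 µL injection: monotherapy at 75 mg/kg, or combinations at 12.5+12.5 to 75+75 mg/kg. PBS vehicle served as control. Survival was scored over 24 h at 37 °C.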

Enterobacter cloacae [2] = experiment: Synergistic antibacterial activity against multidrug-resistant Enterobacter cloacae 117029 after 18 hrs in presence of rifampicin by checkerboard assay; type: functional; conditions: Enterobacter cloacae, 117029, 18 h
Outline: (§2)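 Checkerboard in MHB with a 10 × 7 matrix: antibiotic serially diluted along one axis, adjuvant along the other. Inoculum was a 1:50 dilution of a 0.5 McFarland suspension, incubated 18 h at 37 °C and read on a plate reader. Each FIC is the concentration in a no-growth well divided by the MIC alone; FIC index is their sum, with ≤0.5 taken as synergy.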

Acinetobacter baumannii [3] = experiment: Antibacterial activity against multidrug-resistant Acinetobacter baumannii AB027 after 18 hrs by microtiter dilution assay; type: functional; conditions: AB027, 18 h
Outline: (§3)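 Broth microdilution following CLSI guidelines. An overnight culture was adjusted to 0.5 McFarland in saline, then diluted 1:50 in Mueller-Hinton broth. This inoculum was added in equal volume to 2-fold serial dilutions of agent in MHB and incubated 18 h at 37 °C. MIC was the lowest concentration with no visible growth.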

Pseudomonas aeruginosa [4] = experiment: Potentiation of minocycline-induced bactericidal activity against Pseudomonas aeruginosa PAO1 at 0.125 times antibacterial MIC after 90 mins; type: functional
Outline: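 Combination time-kill in PAO1 (LB, 37 °C). Aliquots taken at 0–360 min, serially diluted in PBS, plated on LB agar, and CFU counted after 20 h at 37 °C.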

Pseudomonas aeruginosa [5] = experiment: Synergistic antibacterial activity against Pseudomonas aeruginosa PAO1 after 18 hrs in presence of meropenem by checkerboard assay; type: functional; conditions: PAO1, 18 h
Outline: (§4)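 Checkerboard in MHB: antibiotic diluted along one axis and adjuvant along the other (10 × 7 matrix). Inoculum was a 1:50 dilution in MHB of a 0.5 McFarland saline suspension; incubated 18 h at 37 °C. Each FIC = concentration in the no-growth well divided by the MIC alone; FIC index = sum of both FICs. ≤0.5 synergy, 0.5–4 no interaction, ≥4 antagonism.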

Pseudomonas aeruginosa [6] = experiment: Potentiation of rifampicin-induced antibacterial activity against multidrug/extremely drug-resistant/colistin-susceptible Pseudomonas aeruginosa isolate P262-101856 at 4 ug/ml after 18 hrs by checkerboard assay; type: functional
Outline: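 Checkerboard broth microdilution in MHB: antibiotic serially diluted along one axis, adjuvant along the other (10 × 7 matrix). Inoculum from 0.5 McFarland saline suspension diluted 1:50 in MHB; 18 h at 37 °C. MIC taken as lowest concentration with no growth. FIC per agent = combination MIC/MIC alone; FIC index = sum (≤0.5 synergy).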

Pseudomonas aeruginosa [7] = experiment: Antibacterial activity against gentamicin/tobramycin-resistant Pseudomonas aeruginosa isolate CANWARD-2011 96846 after 18 hrs by microtiter dilution assay; type: functional; conditions: isolate CANWARD-2011 96846, 18 h; outline: as §3
Pseudomonas aeruginosa [8] = experiment: Potentiation of colistin-induced antibacterial activity against Pseudomonas aeruginosa PAO1 at 4 ug/ml after 18 hrs by checkerboard assay; type: functional; outline: as §1
Pseudomonas aeruginosa [9] = experiment: Disruption of proton motive force in Pseudomonas aeruginosa PAO1 cytoplasmic membrane assessed as repression of bacterial swimming motility after 20 hrs; type: functional
Outline: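 Swim plates of 0.3% agar with tryptone 5 g/L and NaCl 2.5 g/L, agent mixed into the medium and plates dried 2 h. PAO1 at 1.0 McFarland in 0.85% saline was point-inoculated at the center, and plates incubated 20 h at 37 °C before swim diameter was imaged.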

[10] = Cytotoxicity against human JIMT1 cells assessed as cell viability at 20 uM after 48 hrs by MTS assay relative to control; type: cell-based, JIMT-1; conditions: read-out: Activity
Outline: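 DU145 and JIMT-1 grown in DMEM with 10% FBS and penicillin/streptomycin at 37 °C, 5% CO2. 7500–9000 cells/well were seeded for 24 h, then treated at 2.5–30 µM (final) for 48 h. MTS reagent (20% v/v) added for 4 h and OD read at 490 nm after blank subtraction; viability expressed relative to vehicle control.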

[11] = system: Staphylococcus epidermidis; experiment: Antibacterial activity against methicillin-susceptible Staphylococcus epidermidis isolate CANWARD-2008 81388 after 18 hrs by microtiter dilution assay; type: functional; conditions: isolate CANWARD-2008 81388, 18 h; outline: as §3
Acinetobacter baumannii [12] = experiment: Synergistic antibacterial activity against multidrug-resistant Acinetobacter baumannii AB030 after 18 hrs in presence of minocycline by checkerboard assay; type: functional; conditions: AB030, 18 h; outline: as §2
Acinetobacter baumannii [13] = experiment: Synergistic antibacterial activity against multidrug-resistant Acinetobacter baumannii AB031 after 18 hrs in presence of minocycline by checkerboard assay; type: functional; conditions: AB031, 18 h; outline: as §2
Enterobacter cloacae [14] = experiment: Potentiation of rifampicin-induced antibacterial activity against multidrug-resistant Enterobacter cloacae 117029 at 4 ug/ml after 18 hrs by checkerboard assay; type: functional; outline: as §1
Pseudomonas aeruginosa [15] = experiment: Synergistic antibacterial activity against Pseudomonas aeruginosa PAO1 after 18 hrs in presence of kanamycin A by checkerboard assay; type: functional; conditions: PAO1, 18 h; outline: as §4
Pseudomonas aeruginosa [16] = experiment: Synergistic antibacterial activity against Pseudomonas aeruginosa PAO1 after 18 hrs in presence of colistin by checkerboard assay; type: functional; conditions: PAO1, 18 h; outline: as §4
Pseudomonas aeruginosa [17] = experiment: Potentiation of minocycline-induced antibacterial activity against multidrug/extremely drug-resistant/colistin-susceptible Pseudomonas aeruginosa isolate P262-101856 infected in Galleria mellonella assessed as mortality at 12.5 to 37.5 mg/kg after 24 hrs relative to control; type: functional
Outline: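 Galleria mellonella larvae (~250 mg, used within 7 days), 15 per group, injected with 10 µL XDR P. aeruginosa P262 suspension (1.0×10^3 CFU/mL in PBS). At 2 h, a single 10 µL injection of combination at 12.5 + 12.5, 25 + 25 or 37.5 + 37.5 mg/kg; PBS vehicle control. Kept at 37 °C and survival scored over 24 h.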

Pseudomonas aeruginosa [18] = experiment: Synergistic antibacterial activity against Pseudomonas aeruginosa PAO1 after 18 hrs in presence of moxifloxacin by checkerboard assay; type: functional; conditions: PAO1, 18 h; outline: as §4
Pseudomonas aeruginosa [19] = experiment: Potentiation of rifampicin-induced antibacterial activity against multidrug/extremely drug-resistant/colistin-resistant Pseudomonas aeruginosa isolate 101243 at 4 ug/ml after 18 hrs by checkerboard assay; type: functional; outline: as §1

For `Cl.Cl.Cl.Cl.Cl.Cl.Cl.NCCCC[C@H](N)C(=O)N(CCCCCCCCCCCCO[C@@H]1[C@@H](O[C@H]2O[C@H](CO)[C@@H](O)[C@H](N)[C@H]2O)[C@H](N)C[C@H](N)[C@H]1O[C@H]1O[C@H](CN)[C@@H](O)C[C@H]1N)Cc1c2ccccc2c(Cl)c2ccccc12`, the “fractional inhibitory concentration index (FICI)” value (Klebsiella pneumoniae) was 0.047, the survival at 75 mg/kg (Pseudomonas aeruginosa [1]) was 77% and the MIC (Enterobacter cloacae [2]) was 4 µg/mL. The MIC (Acinetobacter baumannii [3]) was 128 µg/mL, the Activity (Pseudomonas aeruginosa [4]) was “Active” and the MIC (Pseudomonas aeruginosa [5]) was 1 µg/mL. For the same compound, the “fractional inhibitory concentration index (FICI)” value (Pseudomonas aeruginosa [6]) was 0.141, the MIC (Pseudomonas aeruginosa [7]) was 32 µg/mL and the “fractional inhibitory concentration index (FICI)” value (Pseudomonas aeruginosa [8]) was 1.031. For the same compound, the Activity (Pseudomonas aeruginosa [9]) was “Dose-dependent effect”, the viability at 48 h, 20 µM [10] was greater than 50% and the MIC [11] was 2 µg/mL. The MIC (Acinetobacter baumannii [12]) was 16 µg/mL, the MIC (Acinetobacter baumannii [13]) was 2 µg/mL and the “fractional inhibitory concentration index (FICI)” value (Enterobacter cloacae [14]) was 0.02. The MIC (Pseudomonas aeruginosa [15]) was 0.5 µg/mL, the MIC (Pseudomonas aeruginosa [16]) was 1 µg/mL and the mortality (Pseudomonas aeruginosa [17]) was 100%. The MIC (Pseudomonas aeruginosa [18]) was 2 µg/mL and the “fractional inhibitory concentration index (FICI)” value (Pseudomonas aeruginosa [19]) was 0.188.
